Measurements published in ChEMBL document CHEMBL2176950, “A frozen analogue approach to aminopyridinylimidazoles leading to novel and promising p38 MAP kinase inhibitors” (J Med Chem, 2012).
Active and inactive are the calls of the source. No cut-off for these calls is given here.

What was measured:
[1] = molecular target: T1, Mitogen-activated protein kinase 14 (Homo sapiens, UniProt Q16539); assay: Inhibition of p38alpha MAPK
Method in brief: (§1)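 p38 MAPK activity assay run by a previously published protocol. IC50 given as mean with SEM from three experiments. The activity coefficient is the IC50 of the SB203580 reference divided by the IC50 of the test compound.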

[2] = molecular target: T1, Mitogen-activated protein kinase 14; assay: Ratio of SB203580 IC50 to compound IC50 for inhibition of p38alpha MAPK; method in brief: as §1
[3] = molecular target: Mitogen-activated protein kinase 11 (Homo sapiens) (UniProt Q15759); assay: Inhibition of MAPK11 assessed as residual activity at 1000 nM
Chain of Mitogen-activated protein kinase 11 (Homo sapiens) (Q15759 whole entry): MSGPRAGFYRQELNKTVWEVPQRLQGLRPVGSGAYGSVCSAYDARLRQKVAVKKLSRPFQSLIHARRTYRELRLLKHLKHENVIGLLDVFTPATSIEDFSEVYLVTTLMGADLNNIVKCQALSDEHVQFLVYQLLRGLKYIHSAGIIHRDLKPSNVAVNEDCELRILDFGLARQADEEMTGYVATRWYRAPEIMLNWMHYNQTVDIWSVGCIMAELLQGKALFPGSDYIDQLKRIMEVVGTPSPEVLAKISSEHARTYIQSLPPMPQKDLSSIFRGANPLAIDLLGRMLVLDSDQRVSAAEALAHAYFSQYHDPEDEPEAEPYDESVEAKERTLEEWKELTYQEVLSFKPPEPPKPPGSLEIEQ

[4] = molecular target: TRAF2 and NCK-interacting protein kinase (Homo sapiens) (UniProt Q9UKE5); assay: Inhibition of KIAA0551 assessed as residual activity at 1000 nM
Chain of TRAF2 and NCK-interacting protein kinase (Homo sapiens) (Q9UKE5 whole entry, looked up): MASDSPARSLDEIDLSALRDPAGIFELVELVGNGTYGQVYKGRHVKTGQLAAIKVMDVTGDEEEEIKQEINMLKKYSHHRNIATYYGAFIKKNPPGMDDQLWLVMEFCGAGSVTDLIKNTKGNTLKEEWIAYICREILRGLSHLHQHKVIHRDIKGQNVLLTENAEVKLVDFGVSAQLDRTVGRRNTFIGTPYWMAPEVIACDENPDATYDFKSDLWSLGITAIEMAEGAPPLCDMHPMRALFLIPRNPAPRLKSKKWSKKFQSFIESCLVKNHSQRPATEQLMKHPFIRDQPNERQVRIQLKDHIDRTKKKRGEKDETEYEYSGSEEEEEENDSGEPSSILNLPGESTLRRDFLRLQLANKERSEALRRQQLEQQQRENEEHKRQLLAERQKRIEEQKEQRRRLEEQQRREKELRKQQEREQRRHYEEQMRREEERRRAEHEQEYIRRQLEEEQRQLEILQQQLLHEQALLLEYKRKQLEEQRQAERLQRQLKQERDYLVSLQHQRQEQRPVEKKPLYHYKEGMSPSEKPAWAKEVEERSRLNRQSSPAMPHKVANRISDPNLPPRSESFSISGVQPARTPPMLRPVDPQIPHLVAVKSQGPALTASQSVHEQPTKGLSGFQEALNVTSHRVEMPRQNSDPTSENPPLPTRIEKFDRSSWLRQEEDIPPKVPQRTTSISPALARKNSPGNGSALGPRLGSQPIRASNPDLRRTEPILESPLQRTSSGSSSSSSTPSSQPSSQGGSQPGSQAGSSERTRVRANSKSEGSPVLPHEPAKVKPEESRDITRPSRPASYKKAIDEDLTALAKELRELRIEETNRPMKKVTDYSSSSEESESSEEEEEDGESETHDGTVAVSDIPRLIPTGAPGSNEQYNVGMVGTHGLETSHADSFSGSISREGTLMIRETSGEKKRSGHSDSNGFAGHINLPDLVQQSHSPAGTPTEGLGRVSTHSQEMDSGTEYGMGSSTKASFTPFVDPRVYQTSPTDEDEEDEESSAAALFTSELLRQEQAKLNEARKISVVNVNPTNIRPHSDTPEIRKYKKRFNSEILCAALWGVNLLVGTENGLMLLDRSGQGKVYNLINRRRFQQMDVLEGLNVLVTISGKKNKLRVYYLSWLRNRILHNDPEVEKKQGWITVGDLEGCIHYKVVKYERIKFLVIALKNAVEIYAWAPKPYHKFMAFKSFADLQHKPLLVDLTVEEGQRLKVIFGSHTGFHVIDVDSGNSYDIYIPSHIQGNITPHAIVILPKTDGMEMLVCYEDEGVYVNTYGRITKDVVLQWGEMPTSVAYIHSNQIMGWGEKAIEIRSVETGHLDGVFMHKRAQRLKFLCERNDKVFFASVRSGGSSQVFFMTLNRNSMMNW

[5] = molecular target: T2, Serine/threonine-protein kinase 36 (Homo sapiens) (UniProt Q9NRP7); assay: Inhibition of STK36 assessed as residual activity at 1000 nM
T2 sequence (whole entry): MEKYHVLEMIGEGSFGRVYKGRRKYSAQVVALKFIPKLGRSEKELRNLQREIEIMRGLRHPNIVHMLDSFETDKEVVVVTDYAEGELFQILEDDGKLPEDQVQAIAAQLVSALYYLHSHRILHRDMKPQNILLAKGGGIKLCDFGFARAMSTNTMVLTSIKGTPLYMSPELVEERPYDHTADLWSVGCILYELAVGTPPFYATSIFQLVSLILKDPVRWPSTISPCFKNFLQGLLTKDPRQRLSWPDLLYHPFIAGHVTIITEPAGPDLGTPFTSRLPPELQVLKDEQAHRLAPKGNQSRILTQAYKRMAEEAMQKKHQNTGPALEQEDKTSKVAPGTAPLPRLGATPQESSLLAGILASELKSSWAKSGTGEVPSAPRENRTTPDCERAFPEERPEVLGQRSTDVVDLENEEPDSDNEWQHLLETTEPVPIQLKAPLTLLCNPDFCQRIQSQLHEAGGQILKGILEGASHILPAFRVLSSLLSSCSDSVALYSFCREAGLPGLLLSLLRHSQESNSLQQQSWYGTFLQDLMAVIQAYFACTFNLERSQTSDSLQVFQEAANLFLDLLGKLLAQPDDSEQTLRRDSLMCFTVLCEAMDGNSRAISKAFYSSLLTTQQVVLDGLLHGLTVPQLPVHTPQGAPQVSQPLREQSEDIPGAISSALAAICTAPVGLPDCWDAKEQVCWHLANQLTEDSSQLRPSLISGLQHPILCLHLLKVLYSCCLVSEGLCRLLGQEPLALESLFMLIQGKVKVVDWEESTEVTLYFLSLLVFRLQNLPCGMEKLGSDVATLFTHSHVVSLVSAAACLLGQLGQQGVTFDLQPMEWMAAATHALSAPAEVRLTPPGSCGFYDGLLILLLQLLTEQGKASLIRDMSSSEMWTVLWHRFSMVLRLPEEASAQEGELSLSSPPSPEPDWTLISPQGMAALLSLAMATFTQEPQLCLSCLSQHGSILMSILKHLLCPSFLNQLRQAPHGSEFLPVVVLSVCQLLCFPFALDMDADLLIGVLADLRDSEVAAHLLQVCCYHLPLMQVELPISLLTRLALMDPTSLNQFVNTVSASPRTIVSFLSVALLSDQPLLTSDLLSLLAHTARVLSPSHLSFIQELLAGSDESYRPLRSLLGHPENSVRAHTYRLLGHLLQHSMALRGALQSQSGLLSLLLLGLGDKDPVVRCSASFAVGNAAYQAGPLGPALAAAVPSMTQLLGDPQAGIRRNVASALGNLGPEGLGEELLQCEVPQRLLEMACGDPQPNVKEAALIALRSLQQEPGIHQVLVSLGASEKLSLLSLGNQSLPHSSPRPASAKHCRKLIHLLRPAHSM

[6] = molecular target: Proto-oncogene tyrosine-protein kinase Src (Homo sapiens) (UniProt P12931); assay: Inhibition of SRC assessed as residual activity at 1000 nM
Chain of Proto-oncogene tyrosine-protein kinase Src (Homo sapiens) (P12931 2-536 limits assumed): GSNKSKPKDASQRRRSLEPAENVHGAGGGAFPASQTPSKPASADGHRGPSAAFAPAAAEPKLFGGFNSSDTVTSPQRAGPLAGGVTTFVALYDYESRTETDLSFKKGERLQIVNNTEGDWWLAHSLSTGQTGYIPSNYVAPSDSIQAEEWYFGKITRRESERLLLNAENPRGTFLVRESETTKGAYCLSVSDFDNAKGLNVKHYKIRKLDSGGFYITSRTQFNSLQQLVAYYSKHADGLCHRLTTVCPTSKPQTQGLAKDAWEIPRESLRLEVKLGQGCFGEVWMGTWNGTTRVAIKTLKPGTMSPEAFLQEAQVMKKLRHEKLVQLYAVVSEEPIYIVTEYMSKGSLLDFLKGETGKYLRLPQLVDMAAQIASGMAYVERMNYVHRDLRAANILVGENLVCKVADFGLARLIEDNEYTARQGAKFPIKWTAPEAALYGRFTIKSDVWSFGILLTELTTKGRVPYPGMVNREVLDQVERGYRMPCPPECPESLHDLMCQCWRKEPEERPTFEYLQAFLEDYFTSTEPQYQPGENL

[7] = molecular target: Receptor-interacting serine/threonine-protein kinase 2 (Homo sapiens) (UniProt O43353); assay: Inhibition of RIPK2 assessed as residual activity at 1000 nM
Chain of Receptor-interacting serine/threonine-protein kinase 2 (Homo sapiens) (O43353 whole entry): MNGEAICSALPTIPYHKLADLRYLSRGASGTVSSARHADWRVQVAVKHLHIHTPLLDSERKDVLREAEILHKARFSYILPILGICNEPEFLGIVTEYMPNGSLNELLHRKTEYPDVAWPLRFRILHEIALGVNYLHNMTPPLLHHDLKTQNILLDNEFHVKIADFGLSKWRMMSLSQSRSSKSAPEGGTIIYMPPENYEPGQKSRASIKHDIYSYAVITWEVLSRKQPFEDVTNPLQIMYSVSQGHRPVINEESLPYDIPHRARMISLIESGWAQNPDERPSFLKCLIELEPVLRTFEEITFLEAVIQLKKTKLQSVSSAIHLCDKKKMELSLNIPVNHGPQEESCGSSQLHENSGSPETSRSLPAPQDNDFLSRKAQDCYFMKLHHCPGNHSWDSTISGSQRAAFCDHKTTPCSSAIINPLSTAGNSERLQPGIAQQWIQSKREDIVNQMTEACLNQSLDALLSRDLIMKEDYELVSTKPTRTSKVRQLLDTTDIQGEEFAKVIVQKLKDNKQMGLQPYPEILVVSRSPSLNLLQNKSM

[8] = molecular target: T1, Mitogen-activated protein kinase 14; assay: Inhibition of MAPK14 assessed as residual activity at 1000 nM
[9] = molecular target: T3, Cyclin-G-associated kinase (Homo sapiens) (UniProt O14976); assay: Inhibition of GAK assessed as residual activity at 1000 nM
T3 sequence (whole entry): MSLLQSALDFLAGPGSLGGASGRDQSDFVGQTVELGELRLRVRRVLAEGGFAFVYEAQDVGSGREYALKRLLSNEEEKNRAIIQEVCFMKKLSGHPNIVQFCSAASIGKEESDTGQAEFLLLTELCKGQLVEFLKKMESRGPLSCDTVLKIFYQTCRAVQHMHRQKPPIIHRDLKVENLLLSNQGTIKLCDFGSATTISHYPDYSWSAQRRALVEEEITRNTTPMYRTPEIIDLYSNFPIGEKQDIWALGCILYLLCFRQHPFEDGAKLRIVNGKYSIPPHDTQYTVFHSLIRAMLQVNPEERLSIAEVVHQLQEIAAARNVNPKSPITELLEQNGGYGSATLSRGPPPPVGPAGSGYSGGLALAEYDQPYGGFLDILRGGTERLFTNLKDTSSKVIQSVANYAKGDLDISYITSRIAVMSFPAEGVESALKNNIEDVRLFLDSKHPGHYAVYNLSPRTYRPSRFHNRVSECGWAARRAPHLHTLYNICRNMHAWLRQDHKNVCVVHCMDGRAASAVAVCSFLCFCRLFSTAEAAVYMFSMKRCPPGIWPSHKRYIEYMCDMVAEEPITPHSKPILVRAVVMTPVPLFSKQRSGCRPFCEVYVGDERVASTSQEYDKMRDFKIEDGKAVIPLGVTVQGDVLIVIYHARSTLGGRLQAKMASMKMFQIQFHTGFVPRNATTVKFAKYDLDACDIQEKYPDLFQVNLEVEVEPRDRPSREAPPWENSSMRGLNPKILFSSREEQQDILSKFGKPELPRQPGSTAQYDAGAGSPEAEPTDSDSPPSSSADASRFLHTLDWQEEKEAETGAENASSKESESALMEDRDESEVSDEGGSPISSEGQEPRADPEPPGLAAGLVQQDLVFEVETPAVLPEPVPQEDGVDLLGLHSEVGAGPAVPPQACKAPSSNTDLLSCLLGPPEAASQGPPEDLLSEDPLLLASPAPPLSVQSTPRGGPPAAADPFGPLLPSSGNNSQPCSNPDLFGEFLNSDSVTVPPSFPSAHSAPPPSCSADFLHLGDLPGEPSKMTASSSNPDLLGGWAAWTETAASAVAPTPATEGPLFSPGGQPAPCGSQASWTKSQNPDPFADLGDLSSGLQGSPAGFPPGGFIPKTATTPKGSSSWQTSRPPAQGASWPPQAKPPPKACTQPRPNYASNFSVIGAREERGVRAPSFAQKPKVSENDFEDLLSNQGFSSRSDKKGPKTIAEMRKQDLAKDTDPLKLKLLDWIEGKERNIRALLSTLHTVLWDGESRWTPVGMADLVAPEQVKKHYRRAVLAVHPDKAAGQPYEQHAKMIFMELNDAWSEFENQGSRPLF

[10] = molecular target: Protein-tyrosine kinase 6 (Homo sapiens) (UniProt Q13882); assay: Inhibition of PTK6 assessed as residual activity at 1000 nM
[11] = molecular target: Mitogen-activated protein kinase 9 (Homo sapiens) (UniProt P45984); assay: Inhibition of JNK2 assessed as residual activity at 1000 nM
Chain of Mitogen-activated protein kinase 9 (Homo sapiens) (P45984 whole entry, looked up): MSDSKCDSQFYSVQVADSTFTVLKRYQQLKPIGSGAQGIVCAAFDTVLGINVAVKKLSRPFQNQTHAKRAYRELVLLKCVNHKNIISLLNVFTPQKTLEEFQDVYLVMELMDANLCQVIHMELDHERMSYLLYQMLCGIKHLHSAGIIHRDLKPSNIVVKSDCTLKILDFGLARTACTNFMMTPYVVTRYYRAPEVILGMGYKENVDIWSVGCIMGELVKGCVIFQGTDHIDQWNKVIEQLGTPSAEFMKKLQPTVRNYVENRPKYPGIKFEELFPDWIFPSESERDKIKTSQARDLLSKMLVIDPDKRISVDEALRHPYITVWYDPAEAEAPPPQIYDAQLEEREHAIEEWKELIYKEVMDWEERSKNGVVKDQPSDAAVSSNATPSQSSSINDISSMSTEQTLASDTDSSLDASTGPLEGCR

[12] = molecular target: Mitogen-activated protein kinase 10 (Homo sapiens) (UniProt P53779); assay: Inhibition of JNK3 assessed as residual activity at 1000 nM
Chain of Mitogen-activated protein kinase 10 (Homo sapiens) (P53779 whole entry): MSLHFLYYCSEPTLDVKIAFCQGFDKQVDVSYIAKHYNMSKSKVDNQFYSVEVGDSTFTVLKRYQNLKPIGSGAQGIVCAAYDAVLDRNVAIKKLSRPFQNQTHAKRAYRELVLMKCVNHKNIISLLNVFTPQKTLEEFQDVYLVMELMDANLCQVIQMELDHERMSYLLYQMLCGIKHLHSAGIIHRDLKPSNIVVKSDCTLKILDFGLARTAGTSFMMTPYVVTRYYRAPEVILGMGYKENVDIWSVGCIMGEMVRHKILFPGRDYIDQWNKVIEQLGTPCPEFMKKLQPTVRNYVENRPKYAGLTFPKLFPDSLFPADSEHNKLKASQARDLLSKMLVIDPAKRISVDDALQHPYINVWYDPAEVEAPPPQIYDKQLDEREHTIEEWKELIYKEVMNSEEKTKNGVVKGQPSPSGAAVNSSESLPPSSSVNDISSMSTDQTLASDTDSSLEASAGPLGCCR

[13] = molecular target: Mitogen-activated protein kinase 8 (Homo sapiens) (UniProt P45983); assay: Inhibition of JNK1 assessed as residual activity at 1000 nM
Chain of Mitogen-activated protein kinase 8 (Homo sapiens) (P45983 whole entry): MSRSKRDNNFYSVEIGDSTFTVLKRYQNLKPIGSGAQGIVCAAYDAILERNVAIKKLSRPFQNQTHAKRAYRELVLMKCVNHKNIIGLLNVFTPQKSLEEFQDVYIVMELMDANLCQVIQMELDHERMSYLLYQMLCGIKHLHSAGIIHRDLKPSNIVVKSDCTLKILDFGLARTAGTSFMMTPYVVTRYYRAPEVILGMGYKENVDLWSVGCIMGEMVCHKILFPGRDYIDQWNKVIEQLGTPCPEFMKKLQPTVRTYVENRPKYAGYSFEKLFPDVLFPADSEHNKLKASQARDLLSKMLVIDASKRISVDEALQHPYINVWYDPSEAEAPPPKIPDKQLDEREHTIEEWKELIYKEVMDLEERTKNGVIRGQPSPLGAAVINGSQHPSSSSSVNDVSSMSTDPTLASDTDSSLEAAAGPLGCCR

[14] = molecular target: Tyrosine-protein kinase FRK (Homo sapiens) (UniProt P42685); assay: Inhibition of FRK assessed as residual activity at 1000 nM
Chain of Tyrosine-protein kinase FRK (Homo sapiens) (P42685 whole entry): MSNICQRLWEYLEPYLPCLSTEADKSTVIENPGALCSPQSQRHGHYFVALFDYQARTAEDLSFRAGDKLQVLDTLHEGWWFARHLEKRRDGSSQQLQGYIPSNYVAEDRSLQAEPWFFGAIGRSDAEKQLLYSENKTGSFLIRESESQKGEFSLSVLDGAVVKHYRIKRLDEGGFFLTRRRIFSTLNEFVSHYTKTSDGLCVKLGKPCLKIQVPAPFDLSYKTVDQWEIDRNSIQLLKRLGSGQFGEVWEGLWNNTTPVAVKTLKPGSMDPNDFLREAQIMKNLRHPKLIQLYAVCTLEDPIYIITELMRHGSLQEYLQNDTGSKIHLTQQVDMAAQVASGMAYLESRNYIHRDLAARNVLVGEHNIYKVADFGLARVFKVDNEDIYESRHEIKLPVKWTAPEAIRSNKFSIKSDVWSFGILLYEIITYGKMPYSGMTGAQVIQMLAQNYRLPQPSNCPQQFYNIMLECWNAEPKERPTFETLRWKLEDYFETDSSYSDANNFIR

[15] = molecular target: T4, Mitogen-activated protein kinase 12 (Homo sapiens) (UniProt P53778); settings: 1000 nM
T4 sequence (whole entry): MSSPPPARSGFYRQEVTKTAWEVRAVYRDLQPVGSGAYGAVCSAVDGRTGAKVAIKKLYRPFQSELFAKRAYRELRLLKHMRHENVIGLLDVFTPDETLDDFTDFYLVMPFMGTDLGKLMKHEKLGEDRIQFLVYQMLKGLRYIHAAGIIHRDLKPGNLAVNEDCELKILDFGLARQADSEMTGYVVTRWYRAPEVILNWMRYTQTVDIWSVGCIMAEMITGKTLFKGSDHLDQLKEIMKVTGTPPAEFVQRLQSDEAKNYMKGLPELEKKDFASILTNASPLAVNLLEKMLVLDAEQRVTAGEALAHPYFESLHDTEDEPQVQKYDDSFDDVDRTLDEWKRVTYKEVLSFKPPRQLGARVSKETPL

T1 sequence (Q16539 whole entry): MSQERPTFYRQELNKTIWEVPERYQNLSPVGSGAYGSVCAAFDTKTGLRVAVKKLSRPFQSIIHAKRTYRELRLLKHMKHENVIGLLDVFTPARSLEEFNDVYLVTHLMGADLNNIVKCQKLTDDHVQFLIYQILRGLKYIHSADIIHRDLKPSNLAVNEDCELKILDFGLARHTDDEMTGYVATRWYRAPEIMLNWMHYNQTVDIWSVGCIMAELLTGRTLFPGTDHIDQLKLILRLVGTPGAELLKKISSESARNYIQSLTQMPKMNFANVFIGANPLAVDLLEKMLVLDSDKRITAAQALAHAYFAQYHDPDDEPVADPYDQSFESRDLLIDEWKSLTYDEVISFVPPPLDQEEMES

SMILES | IC50 [1] | Ratio IC50 [2] | other results
Fc1ccc(-c2[nH]c(-c3ccccc3)nc2-c2ccnc3[nH]c(C4CCCCC4)cc23)cc1 | 15 nM |  | 
C[S+]([O-])c1ccc(-c2nc(-c3ccc(F)cc3)c(-c3ccnc4[nH]c(-c5ccccc5)cc34)[nH]2)cc1 (stereo not given) |  | 4.75 | 
Oc1ccc(-c2nc(-c3ccnc4[nH]c(-c5ccccc5)cc34)c(-c3ccc(F)cc3)[nH]2)cc1 | 3 nM |  | 
Fc1ccc(-c2nc(-c3ccccc3)[nH]c2-c2ncnc3[nH]cnc23)cc1 | 740 nM | 0.1 | 
Fc1ccc(-c2nc(-c3ccccc3)[nH]c2-c2ccnc3[nH]c(Cc4ccccc4)cc23)cc1 | 345 nM | 0.07 | 
Fc1ccc(-c2nc(-c3ccccc3)[nH]c2-c2ccnc3[nH]c4ccccc4c23)cc1 |  | 0.55 | 
Fc1ccc(-c2[nH]c(-c3ccccc3)nc2-c2ccnc3[nH]ccc23)cc1 | 108 nM |  | 
Fc1ccc(-c2nc(-c3ccccc3)[nH]c2-c2ncnc3[nH]ccc23)cc1 | 2600 nM | 0.03 | 
C[S+]([O-])c1ccc(-c2nc(-c3ccnc4[nH]c(-c5ccccc5)cc34)c(-c3ccc(F)cc3)[nH]2)cc1 (stereo not given) | 8 nM |  | 
Fc1ccc(-c2nc(-c3ccccc3)[nH]c2-c2ccnc3[nH]c(C4CCCCC4)cc23)cc1 |  | 2.07 | 
COc1cc(-c2nc(-c3ccnc4[nH]c(-c5ccccc5)cc34)c(-c3ccc(F)cc3)[nH]2)cc(OC)c1OC | 290 nM |  | 
Oc1ccc(-c2nc(-c3ccc(F)cc3)c(-c3ccnc4[nH]c(-c5ccccc5)cc34)[nH]2)cc1 |  | 19.7 | Activity [3]: 2.5%; Activity [4]: 17%; Activity [5]: 4.8%; Activity [6]: 28%; Activity [7]: 3.2%; Activity [8]: 8.9%; Activity [9]: 7.7%
COc1ccc(-c2nc(-c3ccc(F)cc3)c(-c3ccnc4[nH]c(-c5ccccc5)cc34)[nH]2)cc1 |  | 0.67 | 
CSc1ccc(-c2nc(-c3ccnc4[nH]c(-c5ccccc5)cc34)c(-c3ccc(F)cc3)[nH]2)cc1 | 39 nM |  | 
Fc1ccc(-c2[nH]c(-c3ccccc3)nc2-c2ccncc2)cc1 |  | 0.33 | 
Fc1ccc(-c2nc(-c3ccccc3)[nH]c2-c2ccnc3[nH]ccc23)cc1 |  | 0.47 | 
Oc1ccc(-c2nc(-c3ccc(F)cc3)c(-c3ccncc3)[nH]2)cc1 |  |  | inhibition [10]: Active; inhibition [11]: Active; inhibition [12]: Active; inhibition [13]: Active; inhibition [14]: Active; inhibition [3]: Active; inhibition [4]: Active; inhibition [5]: Active; inhibition [7]: Active; inhibition [8]: Active; inhibition [9]: Active; inhibition [15]: Active
COc1cc(-c2nc(-c3ccc(F)cc3)c(-c3ccnc4[nH]c(-c5ccccc5)cc34)[nH]2)cc(OC)c1OC |  | 0.12 | 
Fc1ccc(-c2nc(-c3ccccc3)[nH]c2-c2ccnc3[nH]c(-c4ccccc4)cc23)cc1 |  | 2.38 | 
Fc1ccc(-c2[nH]c(-c3ccccc3)nc2-c2ccnc3[nH]c4ccccc4c23)cc1 | 153 nM |  | 
Fc1ccc(-c2[nH]c(-c3ccccc3)nc2-c2ccnc3[nH]c(-c4ccccc4)cc23)cc1 | 16 nM |  | 
COCn1c(-c2ccccc2)nc(-c2ccc(F)cc2)c1-c1ncnc2[nH]cnc12 | 2990 nM | 0.01 | 
CS(=O)(=O)c1ccc(-c2nc(-c3ccc(F)cc3)c(-c3ccnc4[nH]c(-c5ccccc5)cc34)[nH]2)cc1 | 11 nM | 3.46 | 
COc1ccc(-c2nc(-c3ccnc4[nH]c(-c5ccccc5)cc34)c(-c3ccc(F)cc3)[nH]2)cc1 | 70 nM |  | 
CSc1ccc(-c2nc(-c3ccc(F)cc3)c(-c3ccnc4[nH]c(-c5ccccc5)cc34)[nH]2)cc1 |  | 0.97 | 
COCn1c(-c2ccccc2)nc(-c2ccc(F)cc2)c1-c1ccnc2[nH]ccc12 | 451 nM | 0.18 | 
